Experimental data: ChEMBL document CHEMBL1147231, “Cytotoxic and antimalarial beta-carboline alkaloids from the roots of Eurycoma longifolia” (J Nat Prod, 2003)
Values after ≈ are worked out from the molar mass of the structure shown. Active and inactive are the calls of the source. The calls are words filed in the database; no cut-off is given here.

What was measured:
A549 = test: Cytotoxicity against human A549 cells by SRB assay; format: functional; conditions: for EC50: Homo sapiens, A549, read-out: ED50 (the source's name)
In short: (§1)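 Sulforhodamine B assay on human lung (A549) and breast (MCF-7) cancer cell lines; ED50 taken as the compound concentration giving 50% reduction in absorbance at 562 nm relative to untreated cells.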

MCF7 = test: Cytotoxicity against human MCF7 cells by SRB assay; format: functional; conditions: for EC50: Homo sapiens, MCF7, read-out: ED50 (the source's name); in short: as §1
Plasmodium falciparum [1] = test: Antimalarial activity against Plasmodium falciparum W2; format: functional, organism-based
In short: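 In vitro drug susceptibility measured by parasite incorporation of radiolabeled hypoxanthine (modified Desjardins method); mefloquine and chloroquine run in parallel as positive controls.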

Plasmodium falciparum [2] = test: Antimalarial activity against Plasmodium falciparum D6; format: functional, organism-based
In short: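 Drug susceptibility in vitro by modified Desjardins method with Milhous modifications. Read-out is parasite incorporation of radiolabelled hypoxanthine. Mefloquine and chloroquine were run in parallel as positive controls.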

Row | Structure (SMILES) | EC50 (A549) | EC50 (MCF7) | IC50 (Plasmodium falciparum [1]) | inhibition (INH) (A549) | inhibition (INH) (MCF7) | Activity (A549) | IC50 (Plasmodium falciparum [2])
1 | O=c1ccc2nccc3c4ccccc4n1c23 [CANTHIN-6-ONE] | 3.6 µg/mL (≈ 16.3 µM) | 7.3 µg/mL (≈ 33.1 µM) | 2.24 µg/mL (≈ 10.2 µM) |  |  |  | 
2 | O=c1ccc2nccc3c4ccc(O)cc4n1c23 | 10 µg/mL (≈ 42.3 µM) | 19.6 µg/mL (≈ 83 µM) | 2.34 µg/mL (≈ 9.89 µM) |  |  |  | 
3 | COc1ccc2c3cc[n+]([O-])c4ccc(=O)n(c2c1)c34 | 18.5 µg/mL (≈ 69.5 µM) | 18.9 µg/mL (≈ 71 µM) |  |  |  |  | 
4 | COc1ccc2c(c1)[nH]c1c(CCC(=O)O)nccc12 | > 20 µg/mL | > 20 µg/mL |  | 7% | 15% |  | 
5 | COc1ccc2c3ccnc4ccc(=O)n(c2c1)c43 | < 2.5 µg/mL | 4.5 µg/mL (≈ 18 µM) |  | 55% |  |  | 
6 | O=C(O)CCc1nccc2c1[nH]c1ccccc12 |  | > 20 µg/mL |  |  | 8% | inactive | 
7 | COc1c(O)c2nccc3c4ccccc4n(c1=O)c23 [PICRASIDINE Q] | 16.2 µg/mL (≈ 60.8 µM) | 18.1 µg/mL (≈ 68 µM) | 3.52 µg/mL (≈ 13.2 µM) |  |  |  | 2.96 µg/mL (≈ 11.1 µM)
